Assay results pooled from the literature.
Lines come from different studies, so protocols differ.
P4HB: Protein disulfide-isomerase (P4HB, Homo sapiens, UniProt P07237)
CTSL: Procathepsin L (CTSL, Homo sapiens, UniProt P07711)
NEU1: Sialidase-1 (NEU1, Homo sapiens, UniProt Q99519)

Compound | target | assay | endpoint | result
O=C(O)c1cc(O)c(O)c(O)c1 | P4HB | enzyme activity, inhibitor, fluorescence | IC50 | > 500 µM
COCCC(=O)N[C@@H](CCC(N)=O)C(=O)N[C@@H](Cc1ccccc1)C(=O)N[C@@H](CCCNC(=N)N)C(=O)c1nc2ccccc2s1 | CTSL | cell-free assay | Ki | > 10 µM
[Cl][Cd][Cl] | Voltage-dependent P/Q-type calcium channel subunit alpha-1A (Homo sapiens, UniProt O00555) | ion current, inhibitor, patch clamp | IC50 | 4.2 µM
O=C(O)C1=C[C@H](O)[C@@H](n2cc(-c3ccc(-c4ccccc4)cc3)nn2)[C@H]([C@H](O)[C@H](O)CO)O1 | NEU1 | enzyme activity, inhibitor | IC50 | > 500 µM
CS(=O)(=O)N[C@@H](CCC(N)=O)C(=O)N[C@@H](Cc1ccccc1)C(=O)N[C@@H](CCCNC(=N)N)C(=O)c1nccs1 | CTSL | cell-free assay | Ki | > 10 µM
CC(C)(C)CC(=O)N[C@H]1[C@H]([C@H](O)[C@H](O)CO)OC(C(=O)O)=C[C@@H]1O | NEU1 | enzyme activity, inhibitor | IC50 | 160 µM
O=C(O[C@@H]1Cc2c(O)cc(O)cc2O[C@H]1c1ccc(O)c(O)c1)c1cc(O)c(O)c(O)c1 | P4HB | enzyme activity, inhibitor, fluorescence | IC50 | > 20 µM
OB1OCc2cc(F)ccc21 | blaNDM-5 (Escherichia coli, UniProt G3K399) | enzyme activity, inhibitor | IC50 | 19.6 µM
